≈ marks a conversion by molar mass, not a printed value.
Experiments:
Staphylococcus aureus [1] = assay: Minimum inhibitory concentration (MIC) against the cell line Staphylococcus aureus A5177; format: functional
In short: (§1)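 Aerobic MICs by 2-fold dilution on brain–heart infusion agar, reported in micrograms/milliliter.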

Bacteroides fragilis [2] = assay: Minimum inhibitory concentration against Bacteroides fragilis ATCC 25285; format: functional
In short: (§2)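 Anaerobic MICs by 2-fold dilution in Wilkens-Chalgren broth, reported in micrograms/milliliter.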

Clostridium perfringens [3] = assay: Minimum inhibitory concentration against Clostridium perfringens ATCC 13124; format: functional
In short: (§3)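 Anaerobic MIC by 2-fold dilution in Wilkens-Chalgren broth; values in µg/mL.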

[4] = test system: Staphylococcus epidermidis; assay: Minimum inhibitory concentration (MIC) against the strain Staphylococcus epidermidis 3519
Staphylococcus aureus [5] = assay: Minimum inhibitory concentration (MIC) against the cell line Staphylococcus aureus ATCC 6538P; format: functional; in short: as §1
[6] = test system: Bacteroides thetaiotaomicron; assay: Minimum inhibitory concentration against Bacteroides thetaiotaomicron ATCC 29741; format: functional; in short: as §2
Streptococcus equinus = assay: Minimum inhibitory concentration (MIC) against the cell line Streptococcus bovis A5169; format: functional; in short: as §1
Streptococcus pyogenes = assay: Minimum inhibitory concentration (MIC) against the cell line Streptococcus pyogenes EES61; format: functional; in short: as §1
[7] = biological target: DNA-directed RNA polymerase subunit beta (Escherichia coli K-12) (UniProt P0A8V2); assay: Percent inhibition at a concentration of 100 ug/mL of RNA polymerase isolated from Escherichia coli K12 (Sigma)
Sequence of DNA-directed RNA polymerase subunit beta (Escherichia coli K-12) (P0A8V2 whole entry, looked up): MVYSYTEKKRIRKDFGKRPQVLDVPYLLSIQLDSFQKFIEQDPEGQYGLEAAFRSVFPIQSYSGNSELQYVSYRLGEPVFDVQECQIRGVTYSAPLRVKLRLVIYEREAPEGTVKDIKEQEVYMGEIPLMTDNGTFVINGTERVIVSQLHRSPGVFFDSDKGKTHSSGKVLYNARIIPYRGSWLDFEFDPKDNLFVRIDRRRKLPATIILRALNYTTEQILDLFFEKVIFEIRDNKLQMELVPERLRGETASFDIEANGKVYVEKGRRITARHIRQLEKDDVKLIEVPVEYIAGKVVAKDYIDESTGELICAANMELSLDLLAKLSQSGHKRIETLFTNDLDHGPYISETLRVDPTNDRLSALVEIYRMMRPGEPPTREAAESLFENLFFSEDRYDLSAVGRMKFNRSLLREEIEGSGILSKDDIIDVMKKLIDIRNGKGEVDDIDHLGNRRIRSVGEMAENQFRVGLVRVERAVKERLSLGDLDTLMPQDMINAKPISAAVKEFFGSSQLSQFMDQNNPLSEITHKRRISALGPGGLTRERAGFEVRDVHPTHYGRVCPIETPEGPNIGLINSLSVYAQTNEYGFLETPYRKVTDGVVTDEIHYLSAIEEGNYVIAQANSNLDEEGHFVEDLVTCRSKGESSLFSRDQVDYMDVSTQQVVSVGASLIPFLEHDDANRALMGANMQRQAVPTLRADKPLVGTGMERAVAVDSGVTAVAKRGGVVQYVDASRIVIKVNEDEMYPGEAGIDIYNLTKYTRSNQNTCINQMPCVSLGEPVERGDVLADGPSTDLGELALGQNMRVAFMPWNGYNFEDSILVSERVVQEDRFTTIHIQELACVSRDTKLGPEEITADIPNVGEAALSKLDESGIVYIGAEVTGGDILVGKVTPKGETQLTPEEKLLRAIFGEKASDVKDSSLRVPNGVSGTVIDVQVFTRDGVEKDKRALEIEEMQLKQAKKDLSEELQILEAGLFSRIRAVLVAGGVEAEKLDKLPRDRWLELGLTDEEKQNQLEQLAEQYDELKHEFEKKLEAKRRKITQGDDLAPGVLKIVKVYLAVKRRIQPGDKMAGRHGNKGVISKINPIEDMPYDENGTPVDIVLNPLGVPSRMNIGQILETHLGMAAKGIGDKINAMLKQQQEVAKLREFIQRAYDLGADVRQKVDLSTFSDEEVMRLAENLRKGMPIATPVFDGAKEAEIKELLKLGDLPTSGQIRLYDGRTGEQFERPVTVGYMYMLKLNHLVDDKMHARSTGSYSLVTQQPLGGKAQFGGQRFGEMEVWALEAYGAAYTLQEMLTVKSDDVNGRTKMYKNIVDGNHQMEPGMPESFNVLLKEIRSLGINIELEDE

Pseudomonas aeruginosa = assay: Minimum inhibitory concentration (MIC) against the cell line Pseudomonas aeruginosa A5007; format: functional; in short: as §1
Staphylococcus aureus [8] = assay: Minimum inhibitory concentration (MIC) against the cell line Staphylococcus aureus 45; format: functional; in short: as §1
Escherichia coli [9] = assay: Minimum inhibitory concentration (MIC) against the cell line Escherichia coli H560; format: functional; in short: as §1
Micrococcus luteus = assay: Minimum inhibitory concentration (MIC) against the cell line Micrococcus luteus ATCC 4698; format: functional; in short: as §1
Staphylococcus aureus [10] = assay: Minimum inhibitory concentration (MIC) against the cell line Staphylococcus aureus CMX 686B; format: functional; in short: as §1
Escherichia coli [11] = assay: Minimum inhibitory concentration (MIC) against the cell line Escherichia coli juhl; format: functional; in short: as §1
Clostridioides difficile [12] = assay: Minimum inhibitory concentration against Clostridium difficile ATCC 9689; format: functional; in short: as §2
Clostridium perfringens [13] = assay: Minimum inhibitory concentration against Clostridium perfringens ATCC 13124; 0.05-0.1; format: functional; in short: as §3
Bacteroides fragilis [14] = assay: Minimum inhibitory concentration against Bacteroides fragilis ATCC 25285; 0.1-0.8; format: functional; in short: as §2
Clostridioides difficile [15] = assay: Minimum inhibitory concentration against Clostridium difficile ATCC 9689; 1.6-3.1; format: functional; in short: as §2
[16] = test system: Bacteroides thetaiotaomicron; assay: Minimum inhibitory concentration against Bacteroides thetaiotaomicron ATCC 29741; 0.2-0.8; format: functional; in short: as §2
Staphylococcus aureus [17] = assay: Compound is evaluated for cross resistance with DNA gyrase subunit A or B against Staphylococcus aureus 45; format: functional
In short: (§4)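 Aerobic MIC by 2-fold dilution on brain–heart infusion agar; values in µg/mL.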

Staphylococcus aureus [18] = assay: Compound is evaluated for cross resistance with DNA gyrase subunit A or B against Staphylococcus aureus 730A; format: functional; in short: as §4
Staphylococcus aureus [19] = assay: Compound is evaluated for cross resistance with DNA gyrase subunit A or B against Staphylococcus aureus 337-113 (norfloxacin-resistant); format: functional; in short: as §4
Staphylococcus aureus [20] = assay: Compound is evaluated for cross resistance with DNA gyrase subunit A or B against Staphylococcus aureus 45CR-1 (coumermycin resistant); format: functional; in short: as §4

| Structure (SMILES) | MIC (Bacteroides fragilis [2]) | MIC (Clostridium perfringens [3]) | MIC [6] | MIC (Clostridioides difficile [12]) | also measured |
| --- | --- | --- | --- | --- | --- |
| CC(/C=C/C(O)=C1\C(=O)CNC1=O)=C\c1ccc2ccccc2c1 | ≤ 0.5 µg/mL | ≤ 0.5 µg/mL | ≤ 0.5 µg/mL | ≤ 0.5 µg/mL | MIC (Staphylococcus aureus [1]): 1.56 µg/mL (≈ 4.88 µM); MIC [4]: 3.1 µg/mL (≈ 9.71 µM); MIC (Staphylococcus aureus [5]): 0.78 µg/mL (≈ 2.44 µM); MIC (Streptococcus equinus): 12.5 µg/mL (≈ 39.1 µM); MIC (Streptococcus pyogenes): 12.5 µg/mL (≈ 39.1 µM); inhibition [7]: 13.1%; MIC (Pseudomonas aeruginosa): 100 µg/mL (≈ 313 µM); MIC (Staphylococcus aureus [8]): 0.78 µg/mL (≈ 2.44 µM); MIC (Escherichia coli [9]): > 100 µg/mL; MIC (Micrococcus luteus): 6.2 µg/mL (≈ 19.4 µM); MIC (Staphylococcus aureus [10]): 0.78 µg/mL (≈ 2.44 µM); MIC (Escherichia coli [11]): > 100 µg/mL |
| CC(/C=C/C(O)=C1\C(=O)CNC1=O)=C\[C@@H](C)C1OC2(C)OC(C(=O)[C@@H]3O[C@@]32C)C1C (stereo partly drawn) |  |  |  |  | MIC (Clostridium perfringens [13]): ≤ 0.05 µg/mL; inhibition [7]: 50%; MIC (Bacteroides fragilis [14]): 0.1 µg/mL (≈ 0.24 µM); MIC (Clostridioides difficile [15]): 1.6 µg/mL (≈ 3.83 µM); MIC [16]: 0.2 µg/mL (≈ 0.479 µM) |
| CC(/C=C/C(O)=C1\C(=O)CN(C)C1=O)=C\C(C)c1ccccc1 (stereo not drawn) | 8 µg/mL (≈ 25.7 µM) | 125 µg/mL (≈ 401 µM) | 16 µg/mL (≈ 51.4 µM) | 125 µg/mL (≈ 401 µM) |  |
| CO[C@@H]1[C@@H](OC(=O)c2ccc(C)[nH]2)[C@@H](O)[C@@H](Oc2ccc3c(O)c(NC(=O)c4c[nH]c(C(=O)Nc5c(O)c6ccc(O[C@H]7OC(C)(C)[C@H](OC)[C@@H](OC(=O)c8ccc(C)[nH]8)[C@H]7O)c(C)c6oc5=O)c4C)c(=O)oc3c2C)OC1(C)C [COUMERMYCIN] |  |  |  |  | MIC (Staphylococcus aureus [17]): 0.008 µg/mL (≈ 0.00721 µM); MIC (Staphylococcus aureus [18]): 0.008 µg/mL (≈ 0.00721 µM); MIC (Staphylococcus aureus [19]): 0.008 µg/mL (≈ 0.00721 µM); MIC (Staphylococcus aureus [20]): 4 µg/mL (≈ 3.6 µM) |
| CC(/C=C/C(=O)C1=C(O)CN(C)C1=O)=C\C1CCCCO1 (stereo not drawn) | 125 µg/mL (≈ 429 µM) | 125 µg/mL (≈ 429 µM) | 125 µg/mL (≈ 429 µM) | 125 µg/mL (≈ 429 µM) |  |
| CO[C@H]1/C=C/O[C@@]2(C)Oc3c(C)c(O)c4c(O)c(c(/C=N/N5CCN(C)CC5)c(O)c4c3C2=O)NC(=O)/C(C)=C\C=C\[C@H](C)[C@H](O)[C@@H](C)[C@@H](O)[C@@H](C)[C@H](OC(C)=O)[C@@H]1C |  |  |  |  | inhibition [7]: 57% |
| O=C(/C=C/C(Cl)=C/c1ccccc1)C1=C(O)CNC1=O | 8 µg/mL (≈ 27.6 µM) | 4 µg/mL (≈ 13.8 µM) | 8 µg/mL (≈ 27.6 µM) | 4 µg/mL (≈ 13.8 µM) | inhibition [7]: 3.2% |
| CC(/C=C/C(=O)C1=C(O)CN(C)C1=O)=C\c1ccnc2ccccc12 | 16 µg/mL (≈ 47.9 µM) | 8 µg/mL (≈ 23.9 µM) | 31 µg/mL (≈ 92.7 µM) | 8 µg/mL (≈ 23.9 µM) |  |
| CC(/C=C/C(=O)C1=C(O)CN(C)C1=O)=C\CC1CCCCC1 | 8 µg/mL (≈ 26.4 µM) | 2 µg/mL (≈ 6.59 µM) | 31 µg/mL (≈ 102 µM) | 2 µg/mL (≈ 6.59 µM) |  |
| CC(/C=C/C(=O)C1=C(O)CN(C)C1=O)=C\c1ccc(F)c2ccccc12 | 2 µg/mL (≈ 5.69 µM) | 62 µg/mL (≈ 176 µM) | 2 µg/mL (≈ 5.69 µM) | 31 µg/mL (≈ 88.2 µM) |  |
| CCCCCC(/C=C/C(O)=C1\C(=O)CN(C)C1=O)=C\c1ccccc1 | 62 µg/mL (≈ 183 µM) | 16 µg/mL (≈ 47.1 µM) | 125 µg/mL (≈ 368 µM) | 31 µg/mL (≈ 91.3 µM) | inhibition [7]: 5.6% |
| CC(/C=C/C(=O)C1=C(O)CN(C)C1=O)=C\c1c(O)ccc2ccccc12 | 31 µg/mL (≈ 88.7 µM) | 16 µg/mL (≈ 45.8 µM) | 31 µg/mL (≈ 88.7 µM) | 16 µg/mL (≈ 45.8 µM) |  |
| CN1CC(O)=C(C(=O)/C=C/C(Cl)=C/c2ccccc2)C1=O | 16 µg/mL (≈ 52.7 µM) | 8 µg/mL (≈ 26.3 µM) | 16 µg/mL (≈ 52.7 µM) | 8 µg/mL (≈ 26.3 µM) |  |
| CC(/C=C/C(=O)C1=C(O)CN(C)C1=O)=C\c1ccccn1 | 62 µg/mL (≈ 218 µM) | 31 µg/mL (≈ 109 µM) | 125 µg/mL (≈ 440 µM) | 8 µg/mL (≈ 28.1 µM) |  |
| CN1CC(O)=C(C(=O)/C=C/C=C/c2ccccc2[N+](=O)[O-])C1=O | 62 µg/mL (≈ 197 µM) | 62 µg/mL (≈ 197 µM) | 62 µg/mL (≈ 197 µM) | 62 µg/mL (≈ 197 µM) |  |
| CC(/C=C/C(=O)C1=C(O)C(C)N(C)C1=O)=C\c1ccc2ccccc2c1 (stereo not drawn) | 62 µg/mL (≈ 178 µM) | 31 µg/mL (≈ 89.2 µM) | 62 µg/mL (≈ 178 µM) | 62 µg/mL (≈ 178 µM) |  |
| CC(/C=C/C(=O)C1=C(O)CN(C)C1=O)=C\c1ccccc1 | 4 µg/mL (≈ 14.1 µM) | 8 µg/mL (≈ 28.2 µM) | 8 µg/mL (≈ 28.2 µM) | 4 µg/mL (≈ 14.1 µM) |  |
| CN1CC(=O)\C(=C(O)/C=C/C=C/c2ccc(N(C)C)cc2)C1=O | 125 µg/mL (≈ 400 µM) | 31 µg/mL (≈ 99.2 µM) | 62 µg/mL (≈ 198 µM) | 31 µg/mL (≈ 99.2 µM) |  |
| COCCOCc1ccc2ccccc2c1/C=C(C)/C=C/C(O)=C1\C(=O)CN(C)C1=O | 125 µg/mL (≈ 297 µM) | 125 µg/mL (≈ 297 µM) | 250 µg/mL (≈ 593 µM) | 8 µg/mL (≈ 19 µM) |  |
